For this assay, the target named is Aldo-keto reductase family 1 member B1 (Homo sapiens, UniProt P15121). As to the kind of experiment: In vitro inhibition of human placental aldose reductase. The essentials:
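Human placental aldose reductase, partly purified (placentae homogenized in 0.1 M K phosphate pH 7.0 with 5 mM 2-mercaptoethanol, spun 33000g, peak fractions pooled). Assay in 50 mM K phosphate pH 7.1 with 0.4 M ammonium sulfate, 0.067 mM NADPH, 1.0 mM DL-glyceraldehyde; enzyme set to 4 milliunits; NADPH oxidation at 340 nm, 25 °C, 10 min. IC50 by log linear regression.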

On to `CCOC(=O)C1CN(Cc2cccc3ccccc23)C(=O)C1=O` (configuration not stated), for which the half-inhibitory concentration (IC50) is 2300 nM. Under `CCOC(=O)C1CN(Cc2ccccc2Cl)C(=O)C1=O` (configuration not stated) stands 2300 nM.
